Assay outcomes (PubChem BioAssay)
L major viab = reduces viability of Leishmania major promastigotes | resazurin fluorescence viability | inhibition, % at 10 µM | hit rate 9% among 200,000 | AID 1063; in the data active = inhibition above about 50%;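 also: promastigotes grown with compound for 44 hours at 28 °C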
b-catenin transl = modulators of beta-catenin nuclear translocation; hit rate 0.3% among 190,000; AID 1665; nuclear translocation activity, % at 5 µM; HeLa beta-catenin nuclear translocation, immunofluorescence imaging;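 active = nuclear translocation activity above 50% at 5 µM, with a well cell count of 50 or more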;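 also: per-cell ratio of nuclear to cytoplasmic median beta-catenin stain intensity; plate controls were DMSO negative control for no effect and GSK-3 inhibitor IX positive control for full effect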
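Test system: human HeLa cells, native beta-catenin. Compound dosing: 5 µM primary single dose, 0.1% DMSO, 0.02–20 µM confirmation series. Incubation: compound exposure 24 h at 37°C. Detection: beta-catenin immunostaining with DAPI counterstain, 20x imaging, 6 fields/well. Read-out basis: Nuclear/cytoplasmic beta-catenin signal ratio, % activation.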
BaF3 parental = parental Ba/F3 viability inhibition as JAK2V617F counter-screen; CellTiter-Glo ATP luminescence; hit rate 1.1% among 220,000; inhibition, % at 5.6 µM;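 active = inhibition above a per-campaign cutoff, the mean inhibition of all tested compounds plus 3 SD, cut at about 27% in these data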;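 also: 0% = DMSO wells and 100% = JAK Inhibitor I control wells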
APP transl inh = APP translation inhibition; SH-SY5Y APP 5'UTR-luciferase reporter, luminescence; inhibition, % at 2 µM; hit rate 0.82% among 190,000;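 active = inhibition above a set limit, derived from the sample mean plus 3 SD, cut at about 45% in these data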
Ba/F3 V617F tox = lowers viability of Ba/F3 cells expressing EpoR and JAK2V617F; ATP luminescence; inhibition, % at 5.6 µM; hit rate 1.1% among 220,000;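 active = inhibition above the campaign mean plus 3 SD over all tested compounds, cut at about 24% in these data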;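 also: cytokine-independent growth of Ba/F3 cells driven by EpoR plus mutant JAK2; 0% = DMSO-treated cells and 100% = JAK inhibitor I control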
MT stabilizer = microtubule stabilizers in HeLa cells. HeLa tubulin immunostaining HCS, 24 h; share of cells brighter than vehicle mean+2SD. % tubulin-high responders, % at 10 µM. hit rate 0.83% among 200,000. AID 2205;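 active = plate Z-score above 3 for both tubulin-high and condensed-nucleus cell shares, with cell loss under 80%, at 10 µM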;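 also: anti alpha tubulin signal scored within the nucleus-defined area of each cell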
Numbers without * were called inactive; / = no result shown. Compounds with a hit are over-represented: about 9.6% of the library has one in this group of screens.

SMILES	L major viab	b-catenin transl	BaF3 parental	APP transl inh	Ba/F3 V617F tox	MT stabilizer
CC(NC(=S)Nc1ccc(S(=O)(=O)N2CCOCC2)cc1)C1CC2CCC1C2 (centres undefined)	63.3*	1.3	-7.0	-17.9	3.2	2.9
NS(=O)(=O)c1ccc(CNC(=O)Cc2c(F)cccc2Cl)cc1	-1.2	0.5	59.6*	6.9	2.3	1.7
CCOC(=O)C1(Cc2cccc(OC)c2)CCN(C/C=C/c2ccccc2)CC1	79.9*	0.5	4.8	20.5	0.0	1.6
COc1ccc(N2C(C(C)=O)=NN(c3ccccc3)C2c2cccs2)cc1 (centres undefined)	7.5	/	48.0*	4.9	25.2*	4.1
COc1ccc(-n2cc(CNCCCN3CCCC3=O)c(-c3ccccc3Cl)n2)cc1	6.5	1.6	2.9	-3.6	1.9	2.8
Fc1ccc(-n2cc(CNCCc3ccncc3)c(-c3ccccc3Cl)n2)cc1	64.0*	1.1	15.4	-8.4	5.6	1.2
Cc1cc(NCc2ccccc2)nc(-c2ccccc2O)n1	24.7	1.0	-0.5	7.2	0.7	1.6
Cc1ccc2nc3c(c(C(=O)OCC(=O)NC4CCS(=O)(=O)C4)c2c1)CCCC3 (centres undefined)	4.2	0.8	-3.1	-9.9	-1.5	3.6
COCCN(CC(=O)NC1CCCCC1)C(=O)/C=C/C(=O)c1ccc(OC)cc1O	1.3	0.3	3.2	93.0*	-3.1	1.6
Cc1cc(C)cc(NC(=S)NCC2CCN(C(C)c3ccccc3)C2)c1 (centres undefined)	71.8*	-0.7	1.8	-15.2	4.9	1.7
CN(c1ccccc1)S(=O)(=O)c1ccc(NC(=O)c2ccc(-c3ccccc3)cc2)cc1	97.0*	1.2	5.0	-2.4	-2.2	1.9
CCC1=C(OC(=O)N(CC)CC)N2C(=O)OC(=NCCc3c[nH]c4ccccc34)[C@]2(Cc2ccccc2)[C@H]2C1=CC[C@H]1C(=O)NC(=O)[C@H]12	/	-0.9	/	/	/	/
CC(=O)c1csc(COc2ccc(Cl)cc2)n1	/	-0.9	0.1	/	-3.6	/
O=C1CCCC2=C1C(c1cccs1)n1nc(SCc3ccccc3F)nc1N2 (centres undefined)	91.5*	-0.6	6.2	-1.4	-3.6	2.1
COC(=O)C(C(=O)OC)N1C(=O)CCC1=O	-4.1	-1.7	1.2	-3.5	-1.1	3.4
COc1ccc(/C=C/C(=O)OCn2c(SC)nnc(C)c2=O)cc1OC	9.5	-0.5	3.9	9.2	1.7	7.4
CC(=O)Nc1nc(-c2ccc([N+](=O)[O-])cc2)cs1	-8.5	-2.7	6.9	-7.1	-1.9	2.0
CN1/C(=C\C=N\NC(=O)c2cccnc2)C(C)(C)c2ccccc21	29.5	-1.4	42.9*	19.2	37.5*	4.8
COC(=O)COc1cc(C)cc2oc(=O)c(CC(=O)OC)c(C)c12	-3.3	-1.2	2.8	4.6	-5.8	2.0
Cc1ccc(/C=N/NC(=O)CSc2nc3ccccc3c(=O)n2-c2ccccc2C)s1	13.8	-1.6	1.1	17.7	-2.2	4.2
Cc1ccccc1OCCn1cnc2cc([N+](=O)[O-])ccc2c1=O	73.0*	-1.7	8.0	-15.9	-0.3	4.4
Cc1cc(N/N=C2/CCCc3ccccc32)nc2ccccc12	89.9*	-0.6	4.1	-9.1	1.9	3.0
COc1cc(/C=C/C(=O)NC(C)CCc2ccccc2)cc(OC)c1OC (centres undefined)	35.0	-0.5	7.2	-2.7	3.0	2.4
Cc1ccc(C(=O)N/N=C\c2ccc([N+](=O)[O-])o2)cn1	/	-0.5	1.6	/	1.1	/
O=C(O)CSc1ncnc2scc(-c3ccc(Br)cc3)c12	/	1.8	3.1	/	3.8	/
COc1ccc(-n2c(-c3ccccc3)c[n+]3c2CCC3)cc1	/	1.5	62.8*	/	74.5*	/
CCOc1ccc(NC(=O)CC2C(=O)N(c3ccccc3)C(=S)N2Cc2ccccn2)cc1 (centres undefined)	9.1	-0.4	-1.4	1.5	-0.7	3.2
